The target of one assay is Histone deacetylase 1 (Homo sapiens, UniProt Q13547). The assay can be described thus: Inhibition of full length His-tagged human recombinant HDAC1 expressed in baculovirus system using fluor de Lys as substrate by fluorometric analysis.
Another assay concerns A549. In words: Antiproliferative activity against human A549 cells after 72 hrs by CellTiter-Glo assay. Type of assay: functional, cell-based. The conditions noted are these: A549, 72 h. For orientation: ATP-based viability assays read luminescence as a measure of living cells.
Another assay has as its system K562. In words: Antiproliferative activity against human K562 cells after 72 hrs by CellTiter-Glo assay. The conditions noted are these: K562, 72 h. The assay is classed as functional, cell-based.
Assay [1] has as its system NB-4. The assay can be described thus: Induction of apoptosis in human NB4 cells after 48 hrs by Annexin V test. The assay is classed as functional, cell-based. Conditions: NB-4, 48 h.
Assay [2] concerns the target T1, Protein deacetylase HDAC6 (Homo sapiens, UniProt Q9UBN7).
T1 sequence (Q9UBN7 whole entry): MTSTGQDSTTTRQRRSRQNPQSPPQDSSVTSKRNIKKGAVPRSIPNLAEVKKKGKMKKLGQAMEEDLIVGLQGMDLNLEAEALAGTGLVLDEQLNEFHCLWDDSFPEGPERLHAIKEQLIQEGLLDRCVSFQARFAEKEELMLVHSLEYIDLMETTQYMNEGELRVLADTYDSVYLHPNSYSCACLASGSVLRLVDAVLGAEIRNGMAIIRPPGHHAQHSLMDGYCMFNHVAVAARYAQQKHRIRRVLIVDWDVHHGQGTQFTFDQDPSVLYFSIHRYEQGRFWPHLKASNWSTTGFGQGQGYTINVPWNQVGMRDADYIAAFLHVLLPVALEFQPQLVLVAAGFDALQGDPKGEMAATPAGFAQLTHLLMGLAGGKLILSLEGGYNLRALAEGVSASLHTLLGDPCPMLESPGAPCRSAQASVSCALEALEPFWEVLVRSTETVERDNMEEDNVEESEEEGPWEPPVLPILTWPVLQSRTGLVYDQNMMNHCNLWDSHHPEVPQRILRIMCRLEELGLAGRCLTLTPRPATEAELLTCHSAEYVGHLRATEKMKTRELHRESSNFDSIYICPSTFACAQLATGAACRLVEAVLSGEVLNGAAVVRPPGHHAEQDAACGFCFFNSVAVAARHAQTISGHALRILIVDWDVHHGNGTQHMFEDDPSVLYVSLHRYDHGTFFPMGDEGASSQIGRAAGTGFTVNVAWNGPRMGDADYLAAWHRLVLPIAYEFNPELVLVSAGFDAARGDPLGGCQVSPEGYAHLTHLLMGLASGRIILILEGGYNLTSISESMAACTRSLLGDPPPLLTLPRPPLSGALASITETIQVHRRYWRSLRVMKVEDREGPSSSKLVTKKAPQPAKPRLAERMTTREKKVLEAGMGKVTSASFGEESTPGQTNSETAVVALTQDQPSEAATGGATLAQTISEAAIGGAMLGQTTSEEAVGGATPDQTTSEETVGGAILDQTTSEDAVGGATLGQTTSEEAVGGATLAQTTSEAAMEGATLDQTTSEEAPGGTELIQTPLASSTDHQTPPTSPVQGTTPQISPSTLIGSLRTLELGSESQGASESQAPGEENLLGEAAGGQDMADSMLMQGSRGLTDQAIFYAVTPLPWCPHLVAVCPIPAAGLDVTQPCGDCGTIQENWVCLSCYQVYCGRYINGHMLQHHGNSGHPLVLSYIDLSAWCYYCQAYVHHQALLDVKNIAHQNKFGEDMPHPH
The assay can be described thus: Inhibition of full length His-tagged human recombinant HDAC6 expressed in baculovirus system using fluor de Lys as substrate by fluorometric analysis.

Assay [3] addresses T2, Histone deacetylase (Homo sapiens) (UniProt Q13547+O15379+Q9UBN7+Q92769+Q9UQL6+Q8WUI4+Q9BY41+Q96DB2+P56524+Q9UKV0+Q969S8). Conditions: HeLa, at 1 µM.
The subject of another assay is HCT-116. In words: Antiproliferative activity against human HCT116 cells after 72 hrs by CellTiter-Glo assay. The assay is classed as functional, cell-based. Conditions: HCT-116, 72 h.
A further assay has as its target Histone deacetylase. In words: Inhibition of HDAC in human HeLa cell extract using fluor de Lys as substrate after 15 mins by fluorometric analysis. The assay is classed as protein assay.
The target in assay [4] is T2, Histone deacetylase (Homo sapiens). In words: Inhibition of HDAC in human NB4 cells assessed as histone H3 acetylation at 1 uM by densitometric analysis. Type of assay: cell-based. Conditions: NB-4. In short, it runs like this: (§1)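 NB4 cells (1×10^5/ml) exposed 6 h to 0, 0.5, 1 or 2 μM drug (DMSO vehicle ≤0.3%). Lysed in 1% Triton X-100/1 mM PMSF/40 mM Tris-HCl pH 8.0/150 mM NaCl and sonicated. Run on 12.5% SDS-PAGE, blotted, probed with rabbit anti-acetyl-H3 or -H4 plus peroxidase secondary, ECL. Densitometry against α-tubulin, treated vs untreated, from one typical experiment.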

The target is the same in assay [5]. In words: Inhibition of HDAC in human NB4 cells assessed as histone H4 acetylation at 0.5 uM by densitometric analysis. The conditions noted are these: NB-4. The assay is classed as cell-based. In short, it runs like this:
as §1

In assay [6] the test system is NB-4. In words: Induction of apoptosis in human NB4 cells assessed increase in apoptotic bodies at 1 to 2 uM using Giemsa staining by microscopic analysis. Type of assay: functional, cell-based.
In assay [7] the test system is NB-4. In words: Induction of apoptosis in human NB4 cells assessed apoptotic cells at 0.5 uM using Annexin-V-Fluos and propidium iodide staining by cytofluorimetric analysis (reference value: 7.2 %). Type of assay: functional.
Assay [8] concerns the target T2, Histone deacetylase (Homo sapiens). The assay can be described thus: Inhibition of HDAC in human NB4 cells assessed as histone H4 acetylation at 1 uM by densitometric analysis. The assay is classed as cell-based. Conditions: NB-4. The method in brief: as §1
For assay [9], the system named is NB-4. In words: Induction of apoptosis in human NB4 cells assessed fragmentation using Giemsa staining by microscopic analysis. Type of assay: functional, cell-based.
In assay [10] the target is T2, Histone deacetylase (Homo sapiens). The assay can be described thus: Inhibition of HDAC in human NB4 cells assessed as histone H3 acetylation after 6 hrs by Western blot/immunostaining analysis. Type of assay: cell-based. The conditions noted are these: NB-4. The method in brief: as §1
In general terms: Immunoblotting shows a protein as a band on a membrane.

The target is the same in assay [11]. In words: Inhibition of HDAC in human NB4 cells assessed as histone H4 acetylation after 6 hrs by Western blot/immunostaining analysis. Type of assay: cell-based. Conditions: NB-4. In short, it runs like this:
as §1

Assay [12] concerns NB-4. The assay can be described thus: Induction of apoptosis in human NB4 cells assessed apoptotic cells at 1 uM using Annexin-V-Fluos and propidium iodide staining by cytofluorimetric analysis (reference value: 7.2 %). The assay is classed as functional.
Assay [13] relates to NB-4. The assay can be described thus: Induction of apoptosis in human NB4 cells assessed increase in cell shrinking using Giemsa staining by microscopic analysis. The assay is classed as functional, cell-based.
The subject of assay [14] is NB-4. In words: Induction of apoptosis in human NB4 cells assessed apoptotic cells at 2 uM using Annexin-V-Fluos and propidium iodide staining by cytofluorimetric analysis (reference value: 7.2 %). Type of assay: functional.
In assay [15] the test system is NB-4. The assay can be described thus: Cytotoxicity against human NB4 cells assessed as cell viability after 48 hrs by trypan blue exclusion test. The conditions noted are these: NB-4, 48 h. Type of assay: functional, cell-based.
Assay [16] addresses T2, Histone deacetylase (Homo sapiens). The assay can be described thus: Inhibition of HDAC in human NB4 cells assessed as histone H3 acetylation at 0.5 uM by densitometric analysis. Type of assay: cell-based. The conditions noted are these: NB-4. The method in brief: as §1

Calls of active or inactive are those of the source. No cut-off for these calls is given here.

Sequence of Histone deacetylase 1 (Q13547 whole entry): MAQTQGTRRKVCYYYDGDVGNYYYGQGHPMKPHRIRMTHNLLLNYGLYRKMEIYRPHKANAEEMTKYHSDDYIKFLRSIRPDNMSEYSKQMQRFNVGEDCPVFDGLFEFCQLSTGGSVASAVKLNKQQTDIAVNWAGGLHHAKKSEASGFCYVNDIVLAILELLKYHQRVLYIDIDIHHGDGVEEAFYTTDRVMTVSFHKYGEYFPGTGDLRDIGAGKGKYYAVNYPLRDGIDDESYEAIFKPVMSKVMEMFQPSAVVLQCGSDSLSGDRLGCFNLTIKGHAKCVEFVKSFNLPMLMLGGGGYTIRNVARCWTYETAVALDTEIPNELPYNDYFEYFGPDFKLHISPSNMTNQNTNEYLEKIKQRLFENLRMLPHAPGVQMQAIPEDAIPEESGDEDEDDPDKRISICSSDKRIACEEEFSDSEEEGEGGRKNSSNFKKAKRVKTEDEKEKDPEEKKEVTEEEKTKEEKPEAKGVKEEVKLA

As usually defined, the IC50 is the concentration needed to halve the response being measured. By inhibition is commonly meant how much of the control response was suppressed. Turning to `CN1C(=O)CN=C(c2ccccc2)c2cc(C#CCCC(=O)NO)ccc21`, the IC50 at Histone deacetylase 1 was 2750 nM; in the assay with A549 it was 10300 nM; in the assay on K562, 8220 nM; in the assay on NB-4 [1] it was above 5000 nM; in assay [2], above 100000 nM; in the assay with HCT-116, 6540 nM. The inhibition in [3] was determined as 22%.

In the case of `CN1C(=O)CN=C(c2ccccc2)c2cc(C#C/C=C/C(=O)NO)ccc21`, the IC50 at Histone deacetylase 1 worked out at 440 nM; in the assay with A549 it was 1300 nM; against Histone deacetylase it was 160 nM; with K562 it was 780 nM; with NB-4 [1], 2600 nM; in [2] it was 7720 nM. The same compound returned an IC50 in the assay with HCT-116 of 460 nM. Also, the inhibition in assay [3] was determined as 82%.

Regarding `CN1C(=O)CN=C(c2ccccc2)c2cc(C#CCCCC(=O)NO)ccc21`, the IC50 with A549 is 5950 nM; in the assay on K562, 4970 nM; in the assay on NB-4 [1] it was 1950 nM; in the assay on HCT-116, 2620 nM. The same compound displayed an inhibition in assay [3] of 39%.

Take `C[C@@H]1N=C(c2ccccc2)c2cc(C#CCCCC(=O)NO)ccc2NC1=O`: the IC50 on Histone deacetylase 1 is 490 nM; in the assay on A549 it was 2820 nM; at Histone deacetylase, 340 nM; in the assay with K562, 1400 nM; in the assay with NB-4 [1], 3040 nM; in assay [2], 460 nM. Half-maximal inhibition with HCT-116 (IC50) required 970 nM. Also, the inhibition in assay [3] amounted to 65%.

In the assay on NB-4 [1], `CN1C(=O)C(NC(=O)CCCCCCC(=O)NO)N=C(c2ccccc2)c2ccccc21` (racemic) came in with an IC50 of 1200 nM.

For the compound `CN1C(=O)C(NC(=O)CCCCCCCC(=O)NO)N=C(c2ccccc2)c2ccccc21` (racemic), the IC50 at Histone deacetylase 1 is 480 nM; with A549, 7950 nM; on Histone deacetylase, 600 nM; with K562 it was 4590 nM; in the assay on NB-4 [1] it was 4000 nM; in assay [2] it was 9080 nM. This compound yielded an IC50 in the assay with HCT-116 of 3930 nM. In addition, the inhibition in assay [3] turned out to be 57%.

For the compound `CN1C(=O)C(N)N=C(c2ccccc2)c2cc(C#CCCCC(=O)NO)ccc21` (racemic), the IC50 on Histone deacetylase 1 was 1090 nM; in assay [2] it was above 100000 nM.

As for `CN1C(=O)C(NC(=O)CCCCCC(=O)NO)N=C(c2ccccc2)c2ccccc21` (racemic), the IC50 on Histone deacetylase 1 was 270 nM; in the assay on A549 it was 4420 nM; on Histone deacetylase, 320 nM; in the assay with K562, 1840 nM; with NB-4 [1] it was 2560 nM; in assay [2], 180 nM. Also, half-maximal inhibition with HCT-116 (IC50) was put at 1440 nM. The inhibition in [3] stood at 73%.

`CN1C(=O)C(NC(=O)CCCCC(=O)NO)N=C(c2ccccc2)c2ccccc21` (racemic): the IC50 on Histone deacetylase 1 is 420 nM; with A549, 5440 nM; at Histone deacetylase it was 380 nM; in the assay with K562, 3280 nM; in the assay on NB-4 [1], 1910 nM; in assay [2] it was above 100000 nM. In addition, in the assay on HCT-116, the IC50 came to 2010 nM. For the same compound, the inhibition in [3] stood at 70%.

Turning to `CN1C(=O)[C@H](NC(=O)CCCCCCC(=O)NO)N=C(c2ccccc2)c2ccccc21`, the IC50 was 700 nM at Histone deacetylase 1; 2690 nM with A549; 310 nM against Histone deacetylase; 1720 nM with K562; above 5000 nM in the assay on NB-4 [1]; 6500 nM in [2]. For the same compound, the IC50 with HCT-116 came to 1070 nM. In [3], the inhibition was determined as 73%.

For the compound `CN1C(=O)CN=C(c2ccccc2)c2cc(C#CCCCCC(=O)NO)ccc21`, the IC50 stood at 1900 nM on Histone deacetylase 1; 2690 nM in the assay with A549; 2670 nM in the assay with K562; 4090 nM with NB-4 [1]; 5900 nM in assay [2]; 1860 nM in the assay on HCT-116. In assay [3], this compound gave an inhibition of 36%.

Regarding `O=C(CCCCCCC(=O)N1CCN=C(c2ccccc2)c2ccccc21)NO`, the IC50 at Histone deacetylase 1 turned out to be 250 nM; with A549 it was 2540 nM; on Histone deacetylase, 180 nM; with K562 it was 1670 nM; with NB-4 [1] it was 3990 nM; in assay [2], 1120 nM. The same compound returned an IC50 in the assay with HCT-116 of 1440 nM. In assay [3], the inhibition came out at 82%.

On to `CN1C(=O)[C@@H](NC(=O)CCCCCCC(=O)NO)N=C(c2ccccc2)c2ccccc21`, for which the inhibition is 84% in assay [4]; 8% in assay [5]; 51% in [8]; “Dose-dependent effect” in [10]; “Dose-dependent effect” in assay [11]; 88% in assay [3]. Moreover, in assay [16], the inhibition is 50%. Besides, the result in the assay with NB-4 [6] was Active. Besides, the IC50 was 550 nM at Histone deacetylase 1; 1440 nM in the assay on A549; 120 nM at Histone deacetylase; 720 nM in the assay on K562; 860 nM in the assay with NB-4 [1]; 400 nM in assay [2]. For the same compound, the values for the IC50 with NB-4 [15] and with HCT-116 were 460 nM and 470 nM, respectively. The Activity in the assay with NB-4 [7] is 8.6%; with NB-4 [9], “Dose-dependent effect”; in the assay with NB-4 [12], 66.2%; with NB-4 [13], “Dose-dependent effect”; with NB-4 [14], 83.4%.

Source of the values: ChEMBL document CHEMBL2406989, “Design, synthesis and preliminary evaluation of a series of histone deacetylase inhibitors carrying a benzodiazepine ring” (Eur J Med Chem, 2013).
